Experimental data gathered from unrelated publications.
Compare with care: the assays were run in different laboratories.
Target: Cytochrome P450 3A4 (CYP3A4, Homo sapiens, UniProt P08684)
Read-out: enzyme activity
Mode: inhibitor

| SMILES | assay | test system | setting | endpoint | value |
| --- | --- | --- | --- | --- | --- |
| Cc1ccc2nc(-c3ccccc3)c(CNc3ccc(F)cc3)n2c1 | – | – | – | IC50 | 270 nM |
| Nc1nc(N)c2nc(CNc3ccc(C(=O)c4ccccc4)cc3)cnc2n1 | luciferase | – | – | IC50 | 43700 nM |
| CC1=CC(=O)C(C(C)C)=CC1=O | fluorescence | – | pH 7.4 | IC50 | 1200 nM |
| CCCCC1=NC2(CCCC2)C(=O)N1Cc1ccc(-c2ccccc2S(=O)(=O)Nc2noc(C)c2C)c(COCC)c1 | – | – | – | Ki | 6330 nM |
| COC(=O)C1CCN(C(=O)c2ccc(SCc3cnc4nc(N)nc(N)c4n3)nc2)CC1 | luciferase | – | – | IC50 | 11700 nM |
| COc1cc2c(c(OC)c1OC)-c1c(cc3c(c1OC)OCO3)C[C@H](C)[C@](C)(O)[C@H]2OC(=O)c1ccccc1 | – | – | 15 min, pH 7.4 | IC50 | 140 nM |
| Nc1nc(N)c2nc(C(=O)NCc3cccc(C(F)(F)F)c3)cnc2n1 | luciferase | – | – | IC50 | 13800 nM |
| CCc1cc(/C(C)=N/OCc2ccc(C3CCCCC3)c(C(F)(F)F)c2)ccc1CN1CC(C(=O)O)C1 | – | human, liver microsomes | 20 min, testosterone probe | IC50 | 600 nM |
| COc1ccc2c(Cc3ccccc3F)c3[n+](cc2c1OC)CCc1cc2c(cc1-3)OCO2 | – | – | – | IC50 | 800 nM |
| O=C(NCCN1CCCC1)c1cc(-c2ccc(CN3CCOCC3)cc2)nc2ccc(F)cc12 | – | human, liver microsomes | midazolam probe | IC50 | > 100000 nM |
| COc1ccc2c(Cc3ccccc3F)c3n(c(=O)c2c1OC)CCc1cc2c(cc1-3)OCO2 | – | – | – | IC50 | 2700 nM |
| COc1ccn2c(Nc3ccccc3F)c(-c3ccncn3)nc2c1 | – | – | – | IC50 | 270 nM |
